Sampled rows, rich in hits. Any-hit rate of the full collection: about 4.5%.
AHR activator – human AHR activation | P35869 | AHR-responsive luciferase reporter cells, luminescence | activation, % at 5 µM | actives 2.5% (n = 320,000); in the data active = activation above about 47%
NF-kB expr up – compounds increasing NF-kB expression in human neuronal cells. fold change at 12.5 µM. NF-kB reporter expression; stronger effect = higher value. actives 1.6% (n = 190,000); in the data active = fold change above about 3.3
PERK inhibitor – blocks human PERK kinase | CHO PERK-DD fusion, SEAP luminescence translation reporter | inhibition, % at 5.6 µM | actives 0.17% (n = 220,000) | Q9NZJ5;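 active = inhibition above the mean inhibition of all tested compounds plus 3 SD, set separately per screening campaign, cut at about 2.9% in these data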;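 note: PERK kinase domain activated by AP20187 dimerizer at 100 nM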
STAT1 act – activators of IFN-gamma induced STAT1 signaling; NIH 3T3 STAT1-luciferase reporter, luminescence; 100% = IFN-gamma alone, no compound; activation (% of control), % at 5.5 µM; actives 2.6% (n = 200,000); AID 932;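 active = activation above the screen-wide mean activation plus 3 SD, cut at about 130% in these data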
APP 5'UTR act – activates APP 5'UTR luciferase reporter | SH-SY5Y APP 5'UTR luciferase reporter, luminescence; zero percent = DMSO vehicle wells | activation, % at 2 µM | actives 1% (n = 190,000);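 active = activation above a set limit, based on mean plus 3 SD of controls, cut at about 140% in these data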
Mdm2 ligase inh – blocks human Mdm2 ubiquitin ligase activity. Q00987. cell-based MDM2 ubiquitination luciferase reporter, 2 h; 0 = plate control, 100 = twice control, blank-subtracted. signal enhancement, % at 5 µM. actives 0.11% (n = 210,000). AID 1230;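 active = signal enhancement of 30% or more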;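 note: luminescence tracks abundance of the self-degrading MDM2-luciferase fusion protein; higher signal means inhibition of MDM2 E3 ligase activity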
Target sequence (Q00987 whole entry, looked up, the tested form may be a part): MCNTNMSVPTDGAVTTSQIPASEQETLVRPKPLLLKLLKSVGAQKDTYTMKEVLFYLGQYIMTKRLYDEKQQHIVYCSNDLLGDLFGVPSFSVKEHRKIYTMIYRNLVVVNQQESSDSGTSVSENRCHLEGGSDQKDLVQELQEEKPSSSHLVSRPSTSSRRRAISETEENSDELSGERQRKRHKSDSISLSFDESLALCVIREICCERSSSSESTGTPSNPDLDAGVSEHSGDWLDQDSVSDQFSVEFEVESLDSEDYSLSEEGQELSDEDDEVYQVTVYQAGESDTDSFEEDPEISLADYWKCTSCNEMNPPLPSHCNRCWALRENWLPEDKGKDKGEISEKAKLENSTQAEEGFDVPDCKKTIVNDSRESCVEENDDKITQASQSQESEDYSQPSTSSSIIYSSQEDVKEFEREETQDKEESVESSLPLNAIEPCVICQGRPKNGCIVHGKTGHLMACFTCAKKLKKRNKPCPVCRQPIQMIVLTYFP
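Timing – 2 h compound exposure at 37 °C · Assay system – mammalian cells stably expressing self-ubiquitinating, self-degrading MDM2 E3–luciferase fusion · Amount – 2000 cells seeded into each well · Measure – % luminescence enhancement versus blank-corrected plate control mean · Measured by – SteadyLite luminescence, 15 min reagent step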
Numbers stand for hits.

What do the screens show for `COC(=O)[C@@]12CCCN1[C@H](c1ccc(-c3ccc(OC)cc3)cc1)[C@@H]1C(=O)N(C)C(=O)[C@@H]12`?
AHR activator: inactive

How did O=C(CC1Nc2ccccc2NC1=O)NCCCN1CCCCCC1 (stereo not drawn) do in these assays?
AHR activator: inactive; NF-kB expr up: inactive; PERK inhibitor: inactive; STAT1 act: inactive; APP 5'UTR act: inactive; Mdm2 ligase inh: inactive

How did CCC/C(=N\NC(=O)C1CCCC1)c1ccccc1 do in these assays?
AHR activator: inactive

How did Cc1cc(NC(=O)c2ccccc2)cc(NC(=O)c2ccccc2)c1C do in these assays?
AHR activator: 78

How did CCOc1ccc(N2Cc3ccccc3C2)cc1 do in these assays?
AHR activator: inactive; PERK inhibitor: inactive; STAT1 act: 141; APP 5'UTR act: inactive

What do the screens show for `CC(=O)NCC1COc2ccccc2O1` (stereo not drawn)?
AHR activator: inactive; PERK inhibitor: inactive

What do the screens show for `CC1(C)C=C(c2ccc(C(=O)O)s2)CC(C)(C)N1`?
AHR activator: inactive; NF-kB expr up: inactive; PERK inhibitor: inactive; STAT1 act: inactive; APP 5'UTR act: inactive; Mdm2 ligase inh: inactive

How did Cc1cccc(NC(=O)c2cc(C)nc3ccccc23)c1 do in these assays?
AHR activator: inactive

How did O=C(CCc1nc2ccccc2c(=O)[nH]1)N1CCN(S(=O)(=O)c2cccc(F)c2)CC1 do in these assays?
AHR activator: inactive

Results for CCOC(=O)c1ccc(CC2S/C(=C(\C#N)C(C)=O)NC2=O)cc1 (stereo not drawn) ?
AHR activator: inactive; NF-kB expr up: 3.48; PERK inhibitor: inactive; STAT1 act: inactive; APP 5'UTR act: inactive; Mdm2 ligase inh: inactive

Results for O=C(Nc1nc(-c2nc3ccccc3s2)cs1)C1COc2ccccc2O1 (stereo not drawn) ?
AHR activator: inactive; NF-kB expr up: inactive; PERK inhibitor: inactive; STAT1 act: 132; APP 5'UTR act: inactive; Mdm2 ligase inh: inactive

How did CC(C)Sc1nc2[nH]ncc2c(=O)[nH]1 do in these assays?
AHR activator: inactive; NF-kB expr up: inactive; PERK inhibitor: inactive; STAT1 act: inactive; APP 5'UTR act: inactive; Mdm2 ligase inh: inactive

How did O=C(Nc1ccccc1)c1cc(Cl)nc2ccccc12 do in these assays?
AHR activator: 49.2; NF-kB expr up: inactive; PERK inhibitor: inactive; STAT1 act: inactive; APP 5'UTR act: inactive; Mdm2 ligase inh: inactive

What do the screens show for `CC(C)(C)C(=O)Nc1nc(-c2ccc3c(c2)OCO3)cs1`?
AHR activator: inactive; NF-kB expr up: 5.73; PERK inhibitor: inactive; STAT1 act: 138.8; APP 5'UTR act: 157.4; Mdm2 ligase inh: inactive

How did N#C/C(=C\c1ccc(N2CCOCC2)o1)C(=O)NCCc1ccccc1 do in these assays?
AHR activator: inactive; NF-kB expr up: inactive; PERK inhibitor: inactive; STAT1 act: inactive; APP 5'UTR act: inactive; Mdm2 ligase inh: inactive

Results for O=C(Nc1ncc(Cc2ccc(SC(F)F)cc2)s1)c1ccccc1 ?
AHR activator: inactive; NF-kB expr up: 3.58; PERK inhibitor: inactive; STAT1 act: inactive; APP 5'UTR act: inactive; Mdm2 ligase inh: inactive

Results for N#Cc1cccnc1Nc1cccc(Cl)c1 ?
AHR activator: 77.1; NF-kB expr up: inactive; PERK inhibitor: inactive; STAT1 act: inactive; APP 5'UTR act: inactive; Mdm2 ligase inh: inactive

How did N#Cc1ccc(C(=O)NC2CCCCCCC2)cc1 do in these assays?
AHR activator: inactive

Results for O=C(O)c1cc(N/N=C/c2cccc3ccccc23)ccc1Cl ?
AHR activator: inactive

Results for Cc1ccc(NC(=O)c2cc(-c3ccc(C)o3)nc3ccccc23)cc1 ?
AHR activator: 57; NF-kB expr up: inactive; PERK inhibitor: inactive; STAT1 act: inactive; APP 5'UTR act: inactive; Mdm2 ligase inh: inactive

What do the screens show for `Cc1ccc2c(c1)NC(=O)c1cccnc1N2`?
AHR activator: inactive; NF-kB expr up: inactive; PERK inhibitor: inactive; STAT1 act: 139; APP 5'UTR act: inactive; Mdm2 ligase inh: inactive

What do the screens show for `CNS(=O)(=O)c1ccc2nc(NC(=O)/C=C/c3ccco3)sc2c1`?
AHR activator: inactive; NF-kB expr up: inactive; PERK inhibitor: inactive; STAT1 act: 131; APP 5'UTR act: inactive; Mdm2 ligase inh: inactive

What do the screens show for `C=CCNC(=S)/N=c1/scc(C)n1C`?
AHR activator: inactive; NF-kB expr up: inactive; PERK inhibitor: inactive; STAT1 act: inactive; APP 5'UTR act: inactive; Mdm2 ligase inh: inactive

How did CCN(CC(=O)NCc1cccs1)C(=O)c1ccc(NS(=O)(=O)c2cccc([N+](=O)[O-])c2)cc1 do in these assays?
AHR activator: inactive

How did CC(NC(=O)C(C)N1c2cccc3cccc(c23)S1(=O)=O)c1ccccc1 (stereo not drawn) do in these assays?
AHR activator: inactive

How did Cc1cc(NC(=O)/C=C/c2cccc(F)c2)n(-c2nc3ccccc3[nH]2)n1 do in these assays?
AHR activator: 74; NF-kB expr up: inactive; PERK inhibitor: inactive; STAT1 act: inactive; APP 5'UTR act: inactive; Mdm2 ligase inh: inactive

How did COc1ccccc1NC(=O)c1cc(C)nc2ccccc12 do in these assays?
AHR activator: 74; NF-kB expr up: inactive; PERK inhibitor: inactive; STAT1 act: inactive; APP 5'UTR act: inactive; Mdm2 ligase inh: inactive

Results for O=C(NNC(=S)NC(=O)c1ccc(Br)cc1)c1cccc([N+](=O)[O-])c1 ?
AHR activator: 53.4

How did COC(=O)CCC(=O)c1oc2ccc(OC)cc2c1N do in these assays?
AHR activator: inactive; NF-kB expr up: inactive; PERK inhibitor: inactive; STAT1 act: inactive; APP 5'UTR act: inactive; Mdm2 ligase inh: inactive

What do the screens show for `CCCCNC(=O)c1[nH]c(C)c(C(C)=O)c1C`?
AHR activator: 67.0; NF-kB expr up: inactive; PERK inhibitor: inactive; STAT1 act: inactive; APP 5'UTR act: inactive; Mdm2 ligase inh: inactive

How did Cc1nc2ccc(NC(=O)c3cnc(Cl)c(Cl)c3)cc2s1 do in these assays?
AHR activator: inactive

What do the screens show for `CC(=O)c1c(C)[nH]c(C(=O)OCC(=O)NCCC2=CCCCC2)c1C`?
AHR activator: inactive

What do the screens show for `CCOc1ccc(-c2nnc3ccc(SCC(=O)Nc4nc5ccc(C)cc5s4)nn23)cc1`?
AHR activator: 63; NF-kB expr up: inactive; PERK inhibitor: inactive; STAT1 act: inactive; APP 5'UTR act: inactive; Mdm2 ligase inh: inactive

Results for COc1cccc(OC)c1C(=O)Nc1ccc(S(=O)(=O)N2CCCCC2)cc1 ?
AHR activator: inactive

High-throughput results: PubChem BioAssay, several laboratories
